# Assay results gathered from unrelated publications.
# Compare with care: the assays were run in different laboratories. pKd, pKi: −log10 of the molar value.
# ADRA1B: Alpha-1B adrenergic receptor (ADRA1B, Homo sapiens, UniProt P35368)
# Nuclear receptor subfamily 4 group A member 2: Nuclear receptor subfamily 4 group A member 2 (Homo sapiens, UniProt P43354)
# P2RY14: P2Y purinoceptor 14 (P2RY14, Homo sapiens, UniProt Q15391)
Compound,target,assay,measurement,value
Cc1cc(Oc2ncccc2CN2CCN(c3cccc(F)c3)CC2)ccc1-c1c(C)c(=O)[nH]c(=O)n1C,ADRA1B,"ligand displacement, radioligand",pKi,5.52
CCCCCCCCCCCCCCCC(=O)OC[C@H](COP(=O)(O)O[C@H]1[C@H](O)[C@@H](OP(=O)(O)O)[C@H](OP(=O)(O)O)[C@@H](OP(=O)(O)O)[C@H]1O)OC(=O)CCCCCCCCCCCCCCC,"Heat shock protein beta-1 (HSPB1, Homo sapiens, UniProt P04792)","binding, MST",pKd,6.73
COc1cccc2c(Nc3ccc4[nH]c(C(=O)N/N=C/c5ccc(SC)cc5)cc4c3)cc(C)nc12,Nuclear receptor subfamily 4 group A member 2,"binding, ITC",pKd,5.55
Cc1cc(Oc2ncccc2CN2CCN(c3cccc(Cl)c3)CC2)ccc1-c1c(C)c(=O)[nH]c(=O)n1C,ADRA1B,"ligand displacement, radioligand",pKi,6.19
O=C(O)c1cc(-c2ccc([C@H]3C[C@H]4C[C@@H]3CN4)cc2)c2ccc(-c3ccc(C(F)(F)F)cc3)cc2c1,P2RY14,"ligand displacement, flow cytometry",pKi,8.74
CN1C(C(=O)Nc2ccccn2)=C(O)c2sc(Cl)cc2S1(=O)=O,Nuclear receptor subfamily 4 group A member 2,"binding, ITC",pKd,5.85
CCC1c2ccsc2CCN1Cc1nc2ccc(Cl)cc2n1CCO (stereo not drawn),"DDB1- and CUL4-associated factor 1 (DCAF1, Homo sapiens, UniProt Q9Y4B6)","binding, SPR",pKd,4.70
Cc1cc(Oc2ncccc2CN2CCN(C(c3ccccc3)c3ccccc3)CC2)ccc1-c1c(C)c(=O)[nH]c(=O)n1C,ADRA1B,"ligand displacement, radioligand",pKi,6.14
COC(=O)c1cn(C)c2ccc(-c3cccnc3)cc12,Nuclear receptor subfamily 4 group A member 2,"binding, ITC",pKd,6.40
Cn1nccc1-c1ccc(-c2cc(C(=O)O)cc3cc(-c4ccc(C(F)(F)F)cc4)ccc23)cc1,P2RY14,"ligand displacement in cells, flow cytometry",pKi,7.55
CCC(=O)NS(=O)(=O)c1ccc(-c2c(-c3ccccc3)noc2C)cc1,Nuclear receptor subfamily 4 group A member 2,"binding, ITC",pKd,5.80
O=C(O)c1cc(-c2ccc(-c3ccc(Cl)s3)cc2)c2ccc(-c3ccc(C(F)(F)F)cc3)cc2c1,P2RY14,"ligand displacement in cells, flow cytometry",pKi,5.92
Cc1cc(Oc2ncccc2CN2CCN(CCc3ccccc3)CC2)ccc1-c1c(C)c(=O)[nH]c(=O)n1C,ADRA1B,"ligand displacement, radioligand",pKi,5.78
O=C(O)c1cc(-c2ccc(-n3ccnn3)cc2)c2ccc(-c3ccc(C(F)(F)F)cc3)cc2c1,P2RY14,"ligand displacement in cells, flow cytometry",pKi,7.85
Cc1cc(Oc2ncccc2CN2CCN(c3ccccc3[N+](=O)[O-])CC2)ccc1-c1c(C)c(=O)[nH]c(=O)n1C,ADRA1B,"ligand displacement, radioligand",pKi,5.53
